Results as given in article PMC3021469 (Investigative radiology, 2010).

Key:
[1] = commercial extracellular fluid agent, on the order of; ref not given; cited from earlier work
[2] = target: human serum albumin (HSA) (Homo sapiens, UniProt P02768); assay type: physicochemical; settings: albumin-bound; fit of variable temperature NMRD; (SD)
Method in brief: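 Samples were 0.1 mM Gd complex with 0.67 mM HSA (4.5% w/v) in pH 7.4 HEPES-buffered saline, Gd by ICP-MS. 1H NMRD profiles were recorded on a field-cycling relaxometer at 5, 15, 25 and 35 °C over 0.01–50 MHz (0.0002–1.2 T), with 22 points per curve. Variable-temperature profiles were fitted using a Lipari-Szabo treatment.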

Chain of human serum albumin (HSA) (P02768 25-609): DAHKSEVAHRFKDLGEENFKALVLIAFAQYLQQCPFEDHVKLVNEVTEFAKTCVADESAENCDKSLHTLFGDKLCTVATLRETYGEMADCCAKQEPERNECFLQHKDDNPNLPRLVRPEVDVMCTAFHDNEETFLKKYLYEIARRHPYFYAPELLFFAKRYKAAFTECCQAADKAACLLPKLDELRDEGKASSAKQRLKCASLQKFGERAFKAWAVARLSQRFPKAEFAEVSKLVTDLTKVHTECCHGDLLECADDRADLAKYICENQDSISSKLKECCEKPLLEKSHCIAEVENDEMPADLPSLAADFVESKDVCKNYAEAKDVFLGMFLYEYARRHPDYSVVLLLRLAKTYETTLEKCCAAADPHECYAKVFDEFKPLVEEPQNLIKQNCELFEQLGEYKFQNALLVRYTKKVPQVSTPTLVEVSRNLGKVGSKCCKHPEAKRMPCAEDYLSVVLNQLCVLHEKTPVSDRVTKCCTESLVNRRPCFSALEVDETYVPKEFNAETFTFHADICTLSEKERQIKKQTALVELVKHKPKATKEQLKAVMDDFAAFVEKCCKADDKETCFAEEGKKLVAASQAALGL

F^2 (Lipari-Szabo order parameter) [2]	ΔH^‡ (activation energy for water exchange) [2]	Δ^2 (transient zero field splitting parameter) [2]	τv (correlation time of transient ZFS modulation) [2]	Molecule	relaxivity r1 [1]
–	–	–	–	O=C([O-])CN(CCN(CC(=O)[O-])CC(=O)O)CCN(CC(=O)[O-])CC(=O)O.[Gd+3] [Gd-DTPA]	~4 mM⁻¹ s⁻¹
0.46 (0.01)	42.3 (4.2) kJ/mol	3.39 (0.12) 10^18 s^-2	22 (3) ps	Gd1b	–
